Data published in ChEMBL document CHEMBL1126839, “Imidazol-1-yl and pyridin-3-yl derivatives of 4-phenyl-1,4-dihydropyridines combining Ca2+ antagonism and thromboxane A2 synthase inhibition” (J Med Chem, 1993).

Experiments:
[1] = species on record: Cavia porcellus; assay: Inhibition of K+ induced contractions of the isolated guinea pig ileum.; type: functional
[2] = molecular target: T1, Thromboxane-A synthase (Rattus norvegicus, UniProt P49430); assay: In vitro inhibition of thromboxane B2 production in rat whole blood.; type: functional, tissue-based
T1 sequence (P49430 whole entry): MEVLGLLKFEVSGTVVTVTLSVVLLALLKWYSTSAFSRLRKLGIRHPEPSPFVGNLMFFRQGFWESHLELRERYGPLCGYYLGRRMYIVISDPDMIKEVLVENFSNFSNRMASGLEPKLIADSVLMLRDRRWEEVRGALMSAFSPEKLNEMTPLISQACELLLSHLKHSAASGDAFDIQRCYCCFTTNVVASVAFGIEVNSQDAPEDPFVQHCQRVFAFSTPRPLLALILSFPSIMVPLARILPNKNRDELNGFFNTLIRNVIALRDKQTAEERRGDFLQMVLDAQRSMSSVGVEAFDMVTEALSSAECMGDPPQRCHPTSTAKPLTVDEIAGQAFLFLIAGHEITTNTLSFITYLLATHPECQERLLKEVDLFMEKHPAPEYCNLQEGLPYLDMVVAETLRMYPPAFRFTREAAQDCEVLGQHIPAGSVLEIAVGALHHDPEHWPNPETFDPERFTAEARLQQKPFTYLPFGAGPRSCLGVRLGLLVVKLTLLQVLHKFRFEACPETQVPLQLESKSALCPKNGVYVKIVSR

[3] = species on record: Cavia porcellus; assay: Tested for [Ca2+] antagonism in guinea pig right ventricle; type: functional; conditions: Heart right ventricle
How it was run: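 Male guinea pig (0.5–0.8 kg) right ventricular strips (10 × 2 mm) in oxygenated Tyrode at 29 °C, 1 g preload. Electrically paced (3 ms, 2 Hz) for 60 min, depolarized with 22 mM KCl, then contractility restored with 10 μM histamine at 0.2 Hz pacing. Isometric contraction recorded; IC50 from computerized regression analysis.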

[4] = species on record: Cavia porcellus; assay: Tested for [Ca2+] antagonism in guinea pig ileum; type: functional
How it was run: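 Screening preparation under 1 g tension; isometric contractions to 60 mM KCl elicited at 15-min intervals without and with increasing compound concentrations. IC50 (concentration inhibiting the KCl response by 50%) from least-squares regression.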

[5] = species on record: Cavia porcellus; assay: Tested for [Ca2+] antagonism in guinea pig atria; type: functional
How it was run: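 Male guinea pig (0.5–0.8 kg) spontaneously beating atria in oxygenated (95% O2/5% CO2) Locke solution at 37 °C under 1 g preload, rested 60 min. Compounds added cumulatively with 30 min contact per concentration. Isometric contraction recorded; IC25 from computerized regression analysis.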

[6] = species on record: Oryctolagus cuniculus; assay: Tested for [Ca2+] antagonism in rabbit renal artery; type: functional
How it was run: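 Isolated renal artery under 1 g tension; isometric contractions to 60 mM KCl repeated at 30 min intervals without and with increasing concentrations of test compound or nifedipine as reference. IC50 from the concentration–response.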

| SMILES | IC50 [1] [nM] | IC50 [2] [nM] | IC50 [3] [nM] | IC50 [4] [nM] | IC25 [5] [nM] | IC50 [6] [nM] |
| --- | --- | --- | --- | --- | --- | --- |
| CO/C(O)=C1\C(C)=NC(C)=C(C(C)=O)C1c1cccc(-n2ccnc2)c1 (centres undefined) | > 10000 | 260 |  |  |  |  |
| CCO/C(O)=C1\C(C)=NC(C)=C(C(=O)OCCN(C)Cc2ccccc2)C1c1cccc(-n2ccnc2)c1 (centres undefined) | 50 | 220 |  |  |  |  |
| CC1=NC(C)=C(C(=O)OCC(C)C)C(c2cccc(-c3cccnc3)c2)/C1=C(\O)OCC(C)C (centres undefined) | 1500 | > 1000 |  |  |  |  |
| CCO/C(O)=C1\C(C)=NC(C)=C(C(=O)OCCN(C)Cc2ccccc2)C1c1cccc(-c2cccnc2)c1 (centres undefined) | 60 | > 1000 |  |  |  |  |
| CCOC(=O)C1=C(CC)N=C(CC)/C(=C(/O)OCC)C1c1cccc(-n2ccnc2)c1 (centres undefined) | 970 | > 1000 |  |  |  |  |
| CCO/C(O)=C1\C(COC)=NC(C)=C(C(=O)OC)C1c1cccc(-n2ccnc2)c1 (centres undefined) | 1950 | 400 |  |  |  |  |
| COC(=O)C1=C(C)N=C(C)/C(=C(/O)OC)C1c1cccc(-n2ccnc2)c1 (centres undefined) | 850 | 270 |  |  |  |  |
| CCOC(=O)C1=C(C)N(C)C(C)=C(C(=O)OCC)C1c1cccc(-n2ccnc2)c1 | 8840 | 640 |  |  |  |  |
| CCOC(=O)c1c(C)nc(C)c(C(=O)OCC)c1-c1cccc(-n2ccnc2)c1 | > 10000 | > 1000 |  |  |  |  |
| CCO/C(O)=C1\C(COCCN)=NC(C)=C(C(=O)OC)C1c1cccc(-n2ccnc2)c1 (centres undefined) | 2370 | 300 |  |  |  |  |
| COC(=O)C1=C(C)NC(C)=C(C(=O)OC)C1c1ccccc1[N+](=O)[O-] [NIFEDIPINE] | 4 | > 10000 | 57.8 | 4.7 | 31.5 | 6.9 |

Further lines, with some results ahead:

| IC50 [1] [nM] | IC50 [2] [nM] | SMILES | IC50 [3] [nM] | IC50 [4] [nM] | IC25 [5] [nM] | IC50 [6] [nM] |
| --- | --- | --- | --- | --- | --- | --- |
| 460 | > 1000 | CCOC(=O)C1=C(C)N=C(C)/C(=C(/O)OCC)C1c1ccccc1-n1ccnc1 (centres undefined) |  |  |  |  |
| 60 | 170 | CCOC(=O)C1=C(C)N=C(C)/C(=C(/O)OCC)C1c1cccc(-n2ccnc2)c1 (centres undefined) | 2150 | 61.5 | 94.2 | 111 |
| 1960 | > 1000 | CCO/C(O)=C1\C(C)=NC(C)=C(C(=O)O)C1c1cccc(-n2ccnc2)c1 (centres undefined) |  |  |  |  |
| 100 | 280 | CCOC(=O)C1=C(C)N=C(C)/C(=C(/O)OCC)C1c1cccc(-c2cccnc2)c1 (centres undefined) |  |  |  |  |
| 1670 | 730 | CCOC(=O)C1=C(C)N=C(C)/C(=C(/O)OCC)C1c1cccc(Cn2ccnc2)c1 (centres undefined) |  |  |  |  |
| 23000 | > 1000 | CCOC(=O)C1=C(C)N=C(C)/C(=C(/O)OCC)C1c1ccc(-n2ccnc2)cc1 (centres undefined) |  |  |  |  |
| 260 | 240 | CCO/C(O)=C1\C(C)=NC(C)=C(C(=O)OC)C1c1cccc(-n2ccnc2)c1 (centres undefined) |  |  |  |  |
